A word on the Inhibition: it is the drop in the measured response relative to a control, in per cent. Lower therefore signals little suppression. As a reminder, the ED50 is the midpoint of the dose-response relation. Lower therefore signals an effect at a small dose.

Structures are written as SMILES.

Experiment [1] deals with Rattus norvegicus. The experiment is described as follows: In vivo inhibition of formalin induced flinching after intra paw dosing of compound at 300 ug.
Experiment [2] has as its system Mus musculus. Put plainly: Effective dose that induced platform sedation after subcutaneous administration in mice. The experiment is classed as functional. Particulars: sc. Put shortly: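 Mice screened first for baseline latency to step fully off a slightly raised platform (11 × 8 × 3 cm); animals with baseline >15 s excluded. Drug or vehicle (20% aqueous creamaphor) given s.c. at back of neck; latency retested 20 min later, 30 s cut-off. % sedation = (test − baseline)/(30 s − baseline) × 100; ED50 from dose–response.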

`CN(C(=O)Cc1ccc(C(F)(F)F)cc1)C(CN1CCCC1)c1cccc(OCC(=O)OC(C)(C)C)c1` (racemic) registered an Inhibition in experiment [1] of 84%. Besides, the 50% effect level in experiment [2] (ED50) was put at a dose of 140 mg/kg. As to `CN(C(=O)Cc1ccc(C(F)(F)F)cc1)C(CN1CCCC1)c1cccc(O)c1` (racemic), in experiment [1], the Inhibition is 99%. `CN(C(=O)Cc1ccc(C(F)(F)F)cc1)C(CN1CCCC1)c1cccc(OCC(=O)O)c1` (racemic) came in with an Inhibition in experiment [1] of 93%. The ED50 in experiment [2] is > 300 mg/kg. In the same order, the values of `CN(C(=O)Cc1ccc(C(F)(F)F)cc1)[C@H](CN1CCCC1)c1cccc(NS(N)(=O)=O)c1` are 73% and 13 mg/kg. For `CN(C(=O)Cc1ccc(C(F)(F)F)cc1)[C@H](CN1CCCC1)c1cccc(NC(=O)CCC(=O)O)c1`, in that order: 73% and 47 mg/kg. In experiment [1], `CN(C(=O)Cc1ccc(C(F)(F)F)cc1)[C@H](CN1CCCC1)c1cccc(NS(C)(=O)=O)c1` had an Inhibition of 77%. The molecule further showed an ED50 in experiment [2] of 89 mg/kg. In turn, `CN(C(=O)Cc1ccc(C(F)(F)F)cc1)[C@H](CN1CCCC1)c1ccccc1` returned an Inhibition in experiment [1] of 92%. The same molecule displayed an ED50 in experiment [2] of 0.13 mg/kg. With `COc1cccc(C(CN2CCCC2)N(C)C(=O)Cc2ccc(C(F)(F)F)cc2)c1` (racemic), the Inhibition in experiment [1] is 99%. In turn, `CN(C(=O)Cc1ccc(Cl)c(Cl)c1)C(CN1CCCC1)c1cccc(OCC(=O)O)c1` (stereo not given) [ICI-204448] registered an ED50 in experiment [2] of 5.2 mg/kg.
